The text below walks through data of ChEMBL document CHEMBL1124765, “Synthesis and biological properties of novel phosphotriesters: a new approach to the introduction of biologically active nucleotides into cells” (J Med Chem, 1990).

In brackets after ≈: the same amount, converted by molar mass. Several values for one entry are separate records, joined by “and”; a condition that tells them apart may be missing. Equal entries are not always repeated. A value given as a limit tells only on which side of the number the result lay.

A short description of data set [1]: pKa value was determined. It is filed as physicochemical.
The species named for data set [2] is Mus musculus. Description: Mean time survival (MTS) of the mice at the end of 28 or 49 days. It counts as functional. The procedure, abridged: (§1)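 Inocula were TK⁻ HSV-1 at 10⁶ CCID50/0.05 mL or HSV-1 KOS at 10^4.7 PFU/0.05 mL. Test formulations in DMSO were applied topically four times daily for 5 days, starting at infection. Skin lesions, hind-leg paralysis and death were recorded daily for 28 (KOS) or 49 (TK⁻) days, with five mice per group.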

Data set [3] concerns Mus musculus. Description: Topical treatment of intracutaneous TK- herpes simplex virus type 1 of strain VMW 1837 infection of Nu/nu mice for mean day of appearance of skin lesions and/or paralysis of the hind legs at 0.3% concentration (v/v in DMSO). It is filed as functional. Put shortly: as §1
The subject of data set [4] is Mus musculus. Briefly: Topical treatment of intracutaneous TK- herpes simplex virus type 1 of strain VMW 1837 infection of Nu/nu mice for mean day of appearance of skin lesions and/or paralysis of the hind legs at 1% concentration (v/v in DMSO). It is filed as functional. Put shortly: as §1
In data set [5] the test system is Mus musculus. Description: Topical treatment of intracutaneous TK- herpes simplex virus type 1 of strain VMW 1837 infection of Nu/nu mice for mean day of appearance of skin lesions and/or paralysis of the hind legs at 3% concentration (v/v in DMSO). It counts as functional. Put shortly:
as §1

The species named for data set [6] is Oryctolagus cuniculus. Briefly: Evaluated for the minimum cytotoxic concentration (MCC) upon preincubation of rabbit kidney cells in medium containing 10% fetal calf serum at 37 degree Celsius for 24 hr. It counts as functional. Put shortly:
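Primary rabbit kidney cell cultures were exposed to compounds, some preincubated 24 h at 37 °C in medium with 10% fetal calf serum. The minimum cytotoxic concentration was the level causing a microscopically detectable change in normal cell morphology.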

The test system of data set [7] is Human alphaherpesvirus 1. Briefly: Evaluated for the minimum inhibitory concentration (MIC) in primary rabbit kidney (PRK) by 50% against TK- herpes simplex virus type 1 (TK- HSV-1) with strain VMW 1837. It is filed as functional. Put shortly:
(§2)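 Confluent primary rabbit kidney cell monolayers were infected with 100 CCID50 of virus. After 1 h adsorption, residual virus was removed and cells were incubated with serial compound concentrations. Cytopathogenicity was scored once it reached completion in untreated infected controls. The endpoint was the concentration reducing virus-induced cytopathogenicity by 50%.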

In data set [8] the test system is Human alphaherpesvirus 1. Description: (§3) Evaluated for the minimum inhibitory concentration (MIC) in primary rabbit kidney (PRK), by 50% upon preincubation in medium containing 10% fetal calf serum at 37 degree Celsius for 24 hr against TK- herpes simplex virus type 1 (TK- HSV-1) with s. It counts as functional. The procedure, abridged: (§4)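 Compounds were preincubated in medium with 10% fetal calf serum for 24 h at 37 °C before addition to the cells. Confluent primary rabbit kidney monolayers were infected with 100 CCID50 of virus and adsorbed for 1 h. Residual virus was removed and cells were incubated with varying compound concentrations. The endpoint was 50% reduction of cytopathogenicity, read when infected controls reached full CPE.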

Data set [9] relates to Human alphaherpesvirus 1. Description: Evaluated for the minimum inhibitory concentration (MIC) in primary rabbit kidney (PRK), by 50% against TK- herpes simplex virus type 1 (TK- HSV-1) with strain B2006. It counts as functional. Put shortly: as §2
Data set [10] relates to Human alphaherpesvirus 1. Described as §3. It is filed as functional. Put shortly:
as §4
The source holds these as a separate data set.

Data set [11] relates to Vaccinia virus. Briefly: Evaluated for the minimum inhibitory concentration (MIC) in primary rabbit kidney (PRK), by 50% upon preincubation in medium containing 10% fetal calf serum at 37 degree Celsius for 24 hr against Vaccinia virus. It is filed as functional. Particulars: Orthopoxvirus vaccinia. The procedure, abridged:
as §4

Data set [12] concerns Vesicular stomatitis virus. Description: Evaluated for the minimum inhibitory concentration (MIC) in primary rabbit kidney (PRK) by 50% against Vesicular stomatitis virus. It is filed as functional. The procedure, abridged:
as §2

The test system of data set [13] is Human alphaherpesvirus 1. Briefly: Evaluated for the minimum inhibitory concentration (MIC) in primary rabbit kidney (PRK) by 50% upon preincubation in medium containing 10% fetal calf serum at 37 degree Celsius for 24 hr against herpes simplex virus type-1 (HSV-1) with strain F. It counts as functional. Put shortly: as §4
The subject of data set [14] is Human alphaherpesvirus 1. Briefly: Evaluated for the minimum inhibitory concentration (MIC) in primary rabbit kidney (PRK) by 50% upon preincubation in medium containing 10% fetal calf serum at 37 degree Celsius for 24 hr against herpes simplex virus type-1 (HSV-1) with strain KOS. It counts as functional. The procedure, abridged: as §4
Data set [15] relates to Human alphaherpesvirus 1. Briefly: Evaluated for the minimum inhibitory concentration (MIC) in primary rabbit kidney (PRK), by 50% upon preincubation in medium containing 10% fetal calf serum at 37 degree Centigrade for 24 hr against herpes simplex virus type-1 (HSV-1) with strain Mc. It is filed as functional. The procedure, abridged: as §4
In data set [16] the test system is Vaccinia virus. Briefly: Evaluated for the minimum inhibitory concentration (MIC) in primary rabbit kidney (PRK) by 50% against Vaccinia virus. It is filed as functional. Particulars: Orthopoxvirus vaccinia. Put shortly:
as §2

Data set [17] deals with Human alphaherpesvirus 2. Briefly: Evaluated for the minimum inhibitory concentration (MIC) in primary rabbit kidney (PRK), by 50% upon pre-incubation in medium containing 10% fetal calf serum at 37 degree Centigrade for 24 hr against herpes simplex virus type-2 (HSV-2) with strains 1. It counts as functional. The procedure, abridged: as §4
For data set [18], the system named is Human alphaherpesvirus 2. Description: Evaluated for the minimum inhibitory concentration (MIC) in primary rabbit kidney (PRK), by 50% upon preincubation in medium containing 10% fetal calf serum at 37 degree Celsius for 24 hr against herpes simplex virus type-2 (HSV-2) with strains G. It counts as functional. Put shortly: as §4
The test system of data set [19] is Human alphaherpesvirus 2. Description: Evaluated for the minimum inhibitory concentration (MIC) in primary rabbit kidney (PRK), by 50% upon pre-incubation in medium containing 10% fetal calf serum at 37 degree Centigrade for 24 hr against herpes simplex virus type-2 (HSV-2) with strains L. It is filed as functional. Put shortly:
as §4

In data set [20] the test system is Human alphaherpesvirus 1. Description: Evaluated for the minimum inhibitory concentration (MIC) in primary rabbit kidney (PRK) by 50% against herpes simplex virus type-1 (HSV-1) with strains KOS. It is filed as functional. Put shortly: (§5)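 Confluent primary rabbit kidney cell cultures infected with 100 CCID50 virus; after 1 h adsorption residual virus removed and cells incubated with varying compound concentrations. Cytopathogenicity scored when complete in infected untreated controls; MIC = concentration reducing virus-induced cytopathogenicity by 50%. Compounds tested as such or after preincubation in medium with 10% fetal calf serum, 24 h, 37 °C.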

In data set [21] the test system is Human alphaherpesvirus 1. Description: Evaluated for the minimum inhibitory concentration (MIC) in primary rabbit kidney (PRK) by 50% against herpes simplex virus type-1 (HSV-1) with strains McIntyre. It is filed as functional. The procedure, abridged: as §5
Data set [22] relates to Human alphaherpesvirus 2. Description: Evaluated for the minimum inhibitory concentration (MIC) in primary rabbit kidney (PRK) by 50% against herpes simplex virus type-2 (HSV-2) with strains 196. It is filed as functional. The procedure, abridged: as §5
Data set [23] relates to Human alphaherpesvirus 2. Description: Evaluated for the minimum inhibitory concentration (MIC) in primary rabbit kidney (PRK) by 50% against herpes simplex virus type-2 (HSV-2) with strains Lyons. It is filed as functional. The procedure, abridged:
as §5

Data set [24] concerns Vesicular stomatitis virus. Description: Evaluated for the minimum inhibitory concentration (MIC) in primary rabbit kidney (PRK), by 50% upon preincubation in medium containing 10% fetal calf serum at 37 degree Celsius for 24 hr against vesicular stomatitis virus. It is filed as functional. The procedure, abridged:
as §4

Data set [25] relates to Human alphaherpesvirus 1. Description: Evaluated for the minimum inhibitory concentration (MIC) in primary rabbit kidney (PRK) by 50% against herpes simplex virus type-1 (HSV-1) with strains F. It counts as functional. Put shortly: as §5

The pKa is the pH at which an ionisable group is half protonated. The compound `CC(=O)O[C@H]1C[C@H](n2cc(C)c(=O)[nH]c2=O)O[C@@H]1COP(=O)(OC[C@H]1O[C@@H](n2cc(C)c(=O)[nH]c2=O)C[C@@H]1OC(C)=O)Oc1cc(Cl)ccc1Cl` yielded a pKa in data set [1] of 7.5.

As for `CS(=O)(=O)c1ccc(OP(=O)(OCCOCn2cnc3c(O)nc(N)nc32)OCCOCn2cnc3c(O)nc(N)nc32)cc1`, the MTS in [2] was 40.2 days and 40.6 days and 33.4 days. Besides, the entries for the “Mean day appearance of lesions” value in [3], in data set [4] and in data set [5] were 17.6, 23.6 and 29.7, respectively. The MCC in [6] stood at 400 µg/mL; in data set [6] (Oryctolagus cuniculus, kidney, read-out: MCC), 400 µg/mL. Also, the MIC in data set [7] is 70 mg/L (≈ 105 µM); in data set [8], 40 mg/L (≈ 60 µM); in data set [9], 150 mg/L (≈ 225 µM); in data set [10], 150 mg/L (≈ 225 µM); in data set [11], over 200 mg/L; in data set [12], over 200 mg/L. For the same compound, the MIC in [13] is 0.4 mg/L (≈ 0.6 µM); in data set [14] it was 0.4 mg/L (≈ 0.6 µM); in [15], 0.7 mg/L (≈ 1.05 µM); in data set [16] it was over 200 mg/L; in data set [17], 0.3 mg/L (≈ 0.45 µM); in data set [18], 0.2 mg/L (≈ 0.3 µM). For the same compound, the MIC is 0.4 mg/L (≈ 0.6 µM) in data set [19]; 0.7 mg/L (≈ 1.05 µM) in data set [20]; 1 mg/L (≈ 1.5 µM) in data set [21]; 0.4 mg/L (≈ 0.6 µM) in data set [22]; 0.4 mg/L (≈ 0.6 µM) in [23]; over 200 mg/L in data set [24]. Besides, the MIC in data set [25] is 0.7 mg/L (≈ 1.05 µM).
